Measured values from ChEMBL document CHEMBL4316633, “The Antiangiogenic Activity of Naturally Occurring and Synthetic Homoisoflavonoids from the Hyacinthaceae ( sensu APGII)” (J Nat Prod, 2019).
Active and inactive are the calls of the source. The calls are words filed in the database; no cut-off is given here.

Columns and labels:
[1] = Antiproliferative activity against human ARPE19 assessed as reduction in cell number incubated for 44 hrs by alamar blue based fluorescence assay; details: ARPE-19 cells
[2] = Cytotoxicity against human 92-1 cells assessed as reduction in cell number incubated for 44 hrs by alamar blue based fluorescence assay
[3] = Cytotoxicity against human Y79 cells assessed as reduction in cell number incubated for 44 hrs by alamar blue based fluorescence assay
[4] = Antiproliferative activity against HREC assessed as reduction in cell number incubated for 44 hrs by alamar blue based fluorescence assay; format: functional; details: Homo sapiens
[5] = Antiproliferative activity against HUVEC assessed as reduction in cell number incubated for 44 hrs by alamar blue based fluorescence assay; details: human, HUVEC cells
Outline: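 Primary endothelial cells (HRECs, HUVECs; passage 5–8) in EGM-2; 2,500 cells seeded, 24 h at 37°C, 5% CO2, then compounds 0.5 nM–500 μM for 44 h. alamarBlue added 4 h, fluorescence ex 560/em 590 nm.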

Homo sapiens [6] = species: Homo sapiens; assay: Antiangiogenic activity against HREC assessed as reduction in tube formation incubated for 8 hrs by matrigel based tube formation assay; format: functional
Outline: (§1)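 HRECs (passage 5–8), 15,000 cells in EGM-2 medium, plated on Matrigel basement membrane coat with DMSO vehicle or graded compound concentrations; SH-11037 as positive control. Images taken after 8 h; tubule length quantified by Angiogenesis Analyzer macros and expressed relative to DMSO control. Mean ± SEM, n=3–6 wells, duplicate experiments; one-way ANOVA with Dunnett's test.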

Homo sapiens [7] = species: Homo sapiens; assay: Antiangiogenic activity against HREC assessed as reduction in tube formation at 0.05 to 0.5 uM incubated for 8 hrs by matrigel based tube formation assay; format: functional; outline: as §1
Homo sapiens [8] = species: Homo sapiens; assay: Antiangiogenic activity against HREC assessed as reduction in tube formation at 0.01 to 0.1 nM incubated for 8 hrs by matrigel based tube formation assay; format: functional; outline: as §1
Homo sapiens [9] = species: Homo sapiens; assay: Antiangiogenic activity against HREC assessed as reduction in tube formation at 0.01 to 0.1 uM incubated for 8 hrs by matrigel based tube formation assay; format: functional; outline: as §1

| Structure (SMILES) | GI50 at 44 h [1] [µM] | GI50 at 44 h [2] [µM] | GI50 at 44 h [3] [µM] | GI50 [4] [µM] | GI50 at 44 h [5] [µM] | inhibition (Homo sapiens [6]) | inhibition (Homo sapiens [7]) | inhibition (Homo sapiens [8]) | inhibition (Homo sapiens [9]) |
| --- | --- | --- | --- | --- | --- | --- | --- | --- | --- |
| O=C1/C(=C/c2ccc(O)cc2)COc2cc(O)cc(O)c21 | > 100 | > 100 | > 100 | 60 |  |  |  |  |  |
| COc1cc2c(cc1O)C[C@]21COc2cc(OC(C)=O)cc(O)c2C1=O |  | > 100 | > 100 | > 100 | > 100 |  |  |  |  |
| COc1ccc(/C=C2\COc3cc(O)c(O)c(O)c3C2=O)cc1O |  | > 100 | 23 | 17 | 41 |  |  |  |  |
| COc1cc(O)cc2c1C(=O)[C@H](Cc1ccc(O)c(O)c1)CO2 |  | > 100 | 25 | > 100 | 14 |  |  |  |  |
| COc1ccc2c(c1OC)OC/C(=C\c1ccc(SC)cc1)C2=O | > 100 | > 100 | 11 | 3.6 |  |  |  |  |  |
| COc1c(O)c(OC)c2c(c1O)OC[C@@H](Cc1ccc(O)cc1)C2=O | > 100 | > 100 | > 100 | > 100 |  |  |  |  |  |
| COc1ccc(/C=C2\COc3cc(OC(C)=O)c(O)c(O)c3C2=O)cc1OC(C)=O |  | 69 | 29 | 16 | 11 | Dose-dependent effect |  |  |  |
| COc1ccc(/C=C2\COc3cc(OC)c(OC)c(OC)c3C2=O)cc1O | 1.3 | 8.2 | 23 | 2.2 |  |  |  |  |  |
| COc1ccc(C[C@@H]2COc3cc(O)cc(O)c3C2=O)cc1 |  | > 100 | > 100 | > 100 | > 100 |  |  |  |  |
| CCOc1ccc(C(=O)/C=C/c2ccc(OC)c(OC)c2)c(O)c1C | > 100 | > 100 | > 100 | 3.9 |  |  | Active |  |  |
| COc1c(O)cc(O)c2c1OC[C@@H](Cc1ccc(O)cc1)C2=O | > 100 | > 100 | > 100 | 64 to 100 | > 100 |  |  |  |  |
| COc1cc2c(cc1O)[C@@]1(COc3cc(O)cc(O)c3C1=O)C2 |  | > 100 | > 100 | > 100 | > 100 |  |  |  |  |
| COc1ccc(C[C@]2(O)COc3cc(OC)cc(O)c3C2=O)cc1 | > 100 | > 100 | > 100 | 64 |  |  |  |  |  |
| COc1ccc(CC2(O)COc3cc(O)cc(O)c3C2=O)cc1 (configuration not stated) |  | > 100 | > 100 | > 100 | > 100 |  |  |  |  |
| COc1c(O)cc2c(c1O)C(=O)/C(=C/c1ccc(O)c(O)c1)CO2 | > 100 | > 100 | > 100 | > 100 |  |  |  |  |  |
| COc1ccc(/C=C2\COc3c(OC)c(O)cc(O)c3C2=O)cc1 | > 100 | > 100 | > 100 | > 100 |  |  |  |  |  |
| COc1ccc(CC2COc3cc(OC)c(OC)c(OC)c3C2=O)cc1O (racemic) | > 100 | > 100 | > 100 | 0.21 |  |  |  |  |  |
| COc1ccc(C[C@@H]2COc3c(OC)c(O)cc(O)c3C2=O)cc1 | > 100 | > 100 | > 100 | > 100 |  |  |  |  |  |
| COc1ccc(C[C@]2(O)COc3cc(O)cc(O)c3C2=O)cc1 | > 100 | > 100 | > 100 | 74 |  |  |  |  |  |
| COc1c(O)cc2c(c1O)C(=O)[C@H](Cc1ccc(O)c(O)c1)CO2 | > 100 | > 100 | > 100 | > 100 |  |  |  |  |  |
| COc1cc(O)c2c(c1)OC[C@]1(Cc3c1cc(OC)c(OC)c3O)C2=O |  | > 100 | > 100 | > 100 | > 100 |  |  |  |  |
| O=Cc1ccc(O)cc1 [4-HYDROXYBENZALDEHYDE] |  | > 100 | > 100 | > 100 | > 100 |  |  |  |  |
| COc1c(O)cc(O)c2c1OC/C(=C\c1ccc(O)cc1)C2=O |  | > 100 | > 100 | 40 | > 100 |  |  |  |  |

| Structure (SMILES) | GI50 at 44 h [1] [µM] | GI50 at 44 h [2] [µM] | GI50 at 44 h [3] [µM] | GI50 [4] [µM] | GI50 at 44 h [5] [µM] | inhibition (Homo sapiens [6]) | inhibition (Homo sapiens [7]) | inhibition (Homo sapiens [8]) | inhibition (Homo sapiens [9]) |
| --- | --- | --- | --- | --- | --- | --- | --- | --- | --- |
| O=C1c2c(O)cc(O)cc2OC[C@]12Cc1cc3c(cc12)OCO3 |  | > 100 | > 100 | > 100 | > 100 |  |  |  |  |
| COc1cc(O)cc2c1C(=O)[C@H](Cc1ccc(O)cc1)CO2 |  | > 100 | > 100 | > 100 | > 100 |  |  |  |  |
| COc1cc(OC)c2c(c1)OC/C(=C\c1ccc(SC)cc1)C2=O | 48 | > 100 | 2 | 2.5 |  |  |  |  |  |
| O=C1c2c(O)cc(O)cc2OC[C@H]1Cc1ccc(O)cc1 |  | > 100 | > 100 | > 100 | > 100 |  |  |  |  |
| O=C1c2c(O)cc(O)cc2OC[C@H]1Cc1ccc(O)c(O)c1 |  | > 100 | > 100 | > 100 | > 100 |  |  |  |  |
| O=C1/C(=C/c2ccc(O)c(O)c2)COc2cc(O)cc(O)c21 | > 100 | > 100 | > 100 | > 100 |  |  |  |  |  |
| COc1cc2c(cc1O)C[C@]21COc2cc(O)cc(O)c2C1=O |  | > 100 | > 100 | > 100 | > 100 |  |  |  |  |
| COc1cc2c(c(OC)c1OC)C(=O)/C(=C/c1ccc(Cl)c(O)c1)CO2 | 0.73 | 3.6 | 13 | 0.11 |  |  |  |  |  |
| CC(=O)Oc1cc(C[C@H]2COc3cc(O)cc(O)c3C2=O)ccc1O |  | > 100 | > 100 | > 100 | > 100 |  |  |  |  |
| COc1ccc(CC2COc3cc(OC)c(OC)c(OC)c3C2)cc1O (racemic) | 0.00034 | 52 | 18 | 0.00023 |  |  |  | Active |  |
| COc1cc(O)c2c(c1)OC[C@]1(Cc3c1cc(OC)c(OC)c3OC)C2=O |  | > 100 | > 100 | > 100 | > 100 |  |  |  |  |
| COc1c(O)cc2c(c1O)C(=O)[C@H](Cc1ccc(O)cc1)CO2 |  | > 100 | > 100 | > 100 | > 100 |  |  |  |  |
| O=C1CCOc2cc(O)cc(O)c21 |  | > 100 | > 100 | > 100 | > 100 |  |  |  |  |
| COc1cc(O)cc(OC)c1C(=O)/C=C/c1ccc(O)cc1 |  |  | > 100 | > 100 | > 100 |  |  |  |  |
| COc1cc(O)cc2c1C(=O)/C(=C/c1ccc(O)c(O)c1)CO2 |  | > 100 | > 100 | > 100 | > 100 |  |  |  |  |
| CC(=O)Oc1cc(O)cc2c1C(=O)/C(=C/c1ccc(O)c(O)c1)CO2 |  | > 100 | 2.5 | 1.4 | 5 | Dose-dependent effect |  |  |  |
| COc1ccc(C[C@@H]2COc3cc(OC)c(OC)c(OC)c3C2=O)cc1O | > 100 | > 100 | 85 | 0.035 |  |  |  |  | Active |
| COc1ccc(C[C@H]2COc3cc(OC(C)=O)cc(OC(C)=O)c3C2=O)cc1O |  | > 100 | > 100 | > 100 | 92 |  |  |  |  |
| COc1ccc(/C=C2\COc3cc(OC(C)=O)cc(O)c3C2=O)cc1O |  | 67 | 58 | 18 | 26 | Dose-dependent effect |  |  |  |
| COc1ccc(/C=C2\COc3cc(OC)c(OC)c(O)c3C2=O)cc1O | 4.8 | > 100 | 2.4 | 0.26 |  |  | Active |  |  |
| COc1cc(OC(C)=O)cc2c1C(=O)/C(=C/c1ccc(OC(C)=O)cc1)CO2 |  | > 100 | > 100 | 96 | 43 |  |  |  |  |
| COc1cc2c(cc1O)C[C@]21COc2cc(OC(C)=O)cc(OC(C)=O)c2C1=O |  | > 100 | > 100 | > 100 | > 100 |  |  |  |  |
